# Screening results: PubChem BioAssay, Broad Institute
# The list is not random: actives were taken first. Their share in the collection is about 2.9%.
# dFosB activator = mouse delta FosB homodimer activation; 340,000 compounds, 0.99% hits; AID 493131; purified delta FosB, TAMRA-CDK5 oligo fluorescence polarization; percent of positive-control signal above neutral wells; activation, % at 25 µM;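 active means mean activation above about 17%, with every replicate also reaching it, limit read from the data, passing the limit was not always enough; inconclusive means only one of the two conditions met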
# Cneo AK release = Cryptococcus neoformans lysis via adenylate kinase release; lysis activity, % at 15 µM; 360,000 compounds, 0.2% hits; C. neoformans lysis, adenylate kinase release luminescence, 4 h; normalised: neutral wells 0, clomiphene wells 100;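 active means mean lysis activity across replicates of at least 80%, whatever share of replicates individually reach that level; inactive means mean lysis activity below 80%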
#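 Test system: log-phase Cryptococcus neoformans yeast cells. Input: 5 × 10^6 yeast cells/mL. Medium: fresh YPD growth medium. Doses: single dose. Incubation: static 4 h at 37 °C with compound, 1 h detection. Measured by: luminescent adenylate kinase detection reagent. Read-out: signal increase indicating cell lysis. Benchmarks: Clomiphene.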
# Env fusion inh = blocks HIV Env-driven cell-cell fusion; HeLa-JRFL Env/CEM21 cell fusion, luciferase; inhibition, % at 12.3 µM; 360,000 compounds, 1.1% hits; AID 651610;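 active means mean replicate inhibition score of at least 50 and every replicate individually at or above 50; inconclusive means only one of the two criteria met; inactive means mean below 50 and not all replicates reaching 50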
# INS-1E GSIS act = primary screen for activators of insulin secretion dependent on glucose, INS-1E cells, GLuc reporter luminescence; INS-1E GLuc reporter insulin secretion, 2-3 h; activation, % at 16.6 µM; 370,000 compounds, 0.61% hits; AID 743287;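 active means lowest replicate activation of at least 40%, so every replicate reaches that level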
# CDK5 p35 inh = blocks human CDK5/p35 kinase activity; Recombinant CDK5/p35, ADP-Glo luminescence, 60 min; inhibition, % at 10 µM; 330,000 compounds, 0.01% hits; AID 488839;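 active means highest replicate inhibition of at least 50% and at least 75% of replicates reaching 50%; inconclusive means only one of the two criteria met; inactive means both criteria failed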
# Target sequence (Q00535 whole entry, looked up): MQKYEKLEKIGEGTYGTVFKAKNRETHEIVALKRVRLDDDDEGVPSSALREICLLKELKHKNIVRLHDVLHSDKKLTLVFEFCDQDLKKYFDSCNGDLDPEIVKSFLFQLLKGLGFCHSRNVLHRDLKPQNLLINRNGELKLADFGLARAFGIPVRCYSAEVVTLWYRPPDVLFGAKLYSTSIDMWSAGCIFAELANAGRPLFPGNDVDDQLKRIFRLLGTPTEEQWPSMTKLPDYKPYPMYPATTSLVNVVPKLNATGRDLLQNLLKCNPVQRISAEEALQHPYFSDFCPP
# Target sequence (Q15078 whole entry, looked up): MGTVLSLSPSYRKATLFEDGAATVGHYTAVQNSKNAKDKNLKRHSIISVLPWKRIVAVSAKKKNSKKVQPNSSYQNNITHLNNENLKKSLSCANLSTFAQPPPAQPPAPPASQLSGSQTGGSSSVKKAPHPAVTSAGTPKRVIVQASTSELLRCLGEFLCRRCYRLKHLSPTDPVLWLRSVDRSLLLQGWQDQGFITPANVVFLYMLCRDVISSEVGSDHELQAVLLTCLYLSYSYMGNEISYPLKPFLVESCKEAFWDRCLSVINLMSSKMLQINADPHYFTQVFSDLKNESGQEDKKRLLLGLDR
# PAX8 reporter = PAX8 transcriptional activity inhibition. 360,000 compounds, 1.2% hits. AID 652154. RMG-I TPO-luciferase reporter, SteadyGlo, 24 h. inhibition, % at 12.6 µM;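 active means mean replicate inhibition at least 60% with every replicate also reaching 60%; inconclusive means only one of the two criteria is met; inactive means mean below 60% and not all replicates reaching 60%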;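 further: luciferase light reporting Pax8 driven TPO promoter activity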
# A number is an active result; 0 = inactive; ? = inconclusive; - = no result given; ! = not active in a repeat; [ ] = remark or other dose.
SMILES,dFosB activator,Cneo AK release,Env fusion inh,INS-1E GSIS act,CDK5 p35 inh,PAX8 reporter
O=C(Nc1ccccc1)N[C@@H]1CC[C@@H](CCn2cc(C3(O)CCCC3)nn2)O[C@@H]1CO,-,0,0,0,-,0
CCSc1nc2ccccc2n1C(=O)/C=C\c1ccc(OC)c(OC)c1,0,0,0,-,0,70
CN(C)C(=O)[C@@H]1[C@@H](CO)[C@@H]2Cn3c(cccc3=O)[C@@H]2N1C(=O)C1CCCC1,-,-,-,0,-,-
COc1ccc(CN(C)C[C@@H]2Oc3c(NC(=O)C4CCCCC4)cccc3C(=O)N([C@H](C)CO)C[C@@H]2C)cc1,-,0,0,0,-,0
CCc1ccn2cc(-c3cc(-c4ccccc4)no3)nc2c1,0,0,0,0,0,83
Cc1ccc2cc3cc(C(=O)NCCN4CCOCC4)oc3nc2c1,0,0,59,-,0,-
O=C(N/N=C/c1ccccc1)c1ccc(CN2C(=O)c3cccc4cccc2c34)cc1,0,-,0,-,0,0
CCC(=O)N(CC)C[C@H]1[C@H](c2ccc(-c3cccnc3)cc2)[C@@H](CO)N1C(C)=O,-,0,-,0,-,0
O=C(Nc1cc(S(=O)(=O)Nc2ccccc2Cl)ccc1O)c1sc2cc(Cl)ccc2c1Cl,100.8,-,0,0,0,0
CC(C)=CCN(C(=O)C#Cc1ccccc1)[C@H](CO)c1ccccc1,-,0,0,-,-,105.1
CCNC(=O)C[C@H]1CC[C@@H]2[C@H](COC[C@H](O)CN2C(=O)Nc2ccc(Cl)c(Cl)c2)O1,-,0,-,0,-,0
COc1ccc(CN(C)C[C@@H]2Oc3c(NC(=O)C4CCCCC4)cccc3C(=O)N([C@H](C)CO)C[C@H]2C)cc1,-,0,0,0,-,64.0
FC(F)(F)c1nnc2c(Sc3ccc(Cl)cc3)nc3ccccc3n12,0,-,0,-,0,88.4
C[C@@H]1CCCCO[C@H](CN(C)Cc2ccc(C(=O)Nc3ccccc3N)cc2)[C@@H](C)CN([C@@H](C)CO)C(=O)c2cc(NS(=O)(=O)c3ccc(Cl)cc3)ccc2O1,-,0,0,0,-,88.7
C[C@H](CO)N1C[C@H](C)[C@@H](CN(C)Cc2ccc(-c3ccccc3)cc2)Oc2c(NS(=O)(=O)c3ccc(F)cc3)cccc2C1=O,0,0,0,0,0,0
C=CCn1c(SCC(=O)N2CCOCC2)nc2c([nH]c3ccccc32)c1=O,0,0,0,43,0,0
C[C@H]1CN([C@@H](C)CO)S(=O)(=O)c2ccc(C#CC3CC3)cc2O[C@H]1CN(C)C(=O)c1ccccc1,-,0,0,0,-,-
COc1ccccc1-c1ccc2c(c1)[C@@H]1[C@@H](CCN1C(=O)C1CC1)[C@H](CO)N2,-,0,-,0,-,0
C[C@H]1CN([C@@H](C)CO)C(=O)Cc2cc(NC(=O)CCC(F)(F)F)ccc2O[C@@H]1CN(C)Cc1ccc(-c2ccccc2)cc1,-,0,0,0,-,0
C[C@H](CO)N1C[C@H](C)[C@H](CN(C)S(=O)(=O)c2cccc(F)c2)OCc2ccccc2-c2c(n(C)c3ccccc23)C1=O,-,0,98!,0,-,104
COC(=O)C1Cc2c([nH]c3ccccc23)C2CCC(=O)N12 (configuration not stated),-,-,0,0,-,0
Cc1nn(CC(=O)Nc2ccc3c(c2)OCO3)c(C)c1Cl,0,0,0,0,0,0
CC(=O)Nc1ccc(NC(=O)COC(=O)c2c3c(nc4ccccc24)CCN(Cc2ccccc2)C3)cc1,0,-,0,-,0,0
CCOCCCNC(=O)c1cc2c(s1)-c1ccccc1SC2,0,0,0,0,0,0
CCOc1ccc2nc(NC(=O)c3ccccn3)sc2c1,0,0,0,0,0,0
SMILES,dFosB activator,Cneo AK release,Env fusion inh,INS-1E GSIS act,CDK5 p35 inh,PAX8 reporter
CCC(=O)N1[C@@H](C#N)[C@@H](c2ccccc2-c2ccccc2)[C@@H]1CO,-,-,-,0,-,-
COc1ccc(CN(C)C[C@H]2OCCCC[C@@H](C)Oc3ccc(NS(=O)(=O)c4ccc(C)cc4)cc3C(=O)N([C@H](C)CO)C[C@H]2C)cc1,-,0,0,0,-,0
CCCOc1ccc(/C=N/NC(=S)Nc2ccccc2[N+](=O)[O-])c(O)c1,-,-,0,0,-,94.4
CCOC(=O)c1c(CN(C)C)n(-c2ccccc2)c2cc(Br)c(OC)cc12,0,0,0,0,0,0
CCCCCc1ccc(OCCCC[n+]2cccc(C)c2)c(CCCCC)c1,0,-,56,174,0,94
Cc1ccccc1CN(C)C[C@H]1OCc2cn(nn2)CCCC(=O)N([C@H](C)CO)C[C@@H]1C,-,0,0,0,-,-
Cc1ccc2nc(NC(=O)C3CCN(S(=O)(=O)c4cccs4)CC3)sc2c1,33,0,80,0,0,-
O=C(Nc1ccc(F)cc1)C1CC(=O)n2c(nc3ccccc32)N1 (configuration not stated),0,0,0,0,0,0
OCCN=C1CCCc2c1[nH]c1ccc(Cl)cc21,0,-,67,0,0,0
Cc1noc(C)c1NC(=O)Nc1ccc2c(c1)C(=O)N(C)[C@@H]1CC[C@H](CC(=O)N[C@H]3CCN(Cc4ccccc4)C3)O[C@@H]1CO2,-,100.2,0,0,-,0
O=[N+]([O-])c1ccc(N/N=C/c2sc(N3CCOCC3)nc2-c2ccccc2)c(S(=O)(=O)Nc2ccccc2Cl)c1,0,-,95,0,0,0
CC(C)[C@@H]1C/C=C\CCNC(=O)[C@H](C)CC(=O)N1,-,-,-,0,-,-
C/C=C/c1cnc2c(c1)C(=O)N([C@@H](C)CO)C[C@H](C)[C@H](CN(C)C(=O)Nc1ccc(F)cc1)O2,-,0,0,0,-,0
C[C@H]1CCCCO[C@H](CN(C)Cc2ccc(Cl)c(Cl)c2)[C@@H](C)CN([C@@H](C)CO)C(=O)c2cc(NC(=O)c3ccccc3)ccc2O1,-,0,0,0,-,66.8
COc1ccc(N2CCN(C(=O)Cc3nn(C)c(=O)c4ccccc34)CC2)cc1,0,0,61,-,0,-
C[C@H]1CN([C@@H](C)CO)S(=O)(=O)c2ccc(-c3cccc(F)c3)cc2O[C@H]1CN(C)C(=O)C1CC1,-,0,0,0,-,0
COc1cccc(S(=O)(=O)N(C)C[C@@H]2OCc3ccccc3-c3c(n(C)c4ccccc34)C(=O)N([C@@H](C)CO)C[C@@H]2C)c1,-,0,60[16.7 µM],0,-,82
C[C@@H]1CCCCO[C@H](CN(C)C(=O)c2ccccc2)[C@@H](C)CN([C@@H](C)CO)C(=O)c2cc(NC(=O)c3ccncc3)ccc2O1,-,0,0,0,-,0
Cc1cc(C)c(-c2csc(NC(=O)/C=C/c3cccs3)n2)c(C)c1,0,0,63,0,0,0
CC(C)CC#Cc1ccc2c(c1)O[C@H](CN(C)CC1CC1)[C@H](C)CN([C@H](C)CO)S2(=O)=O,-,0,0,0,-,-
COc1ccc(-c2ccc(SCC(=O)NC3CCCC3)nn2)cc1,-,0,0,0,-,0
O=C(C[C@H]1CC[C@@H](NC(=O)c2ccc(F)cc2)[C@H](CO)O1)NCc1ccncn1,-,0,-,0,-,-
CC[C@H](C)[C@@H](CN[C@H](C)CNC)NCCC(c1ccccc1)c1ccccc1,0,0,0,0,0,75
c1cnc2ccc(C(c3nnnn3C3CCCCC3)N3CCCCC3)cc2c1 (configuration not stated),0,0,105,-,0,0
CCc1nc2ccccc2c(C(=O)OCC(=O)Nc2cccc(S(=O)(=O)N3CCOCC3)c2)c1C,0,0,99.6,-,0,-
